The results in this text go back to ChEMBL document CHEMBL1641595, “Molecular modeling based approach, synthesis and in vitro assay to new indole inhibitors of hepatitis C NS3/4A serine protease” (Bioorg Med Chem, 2011).

The inhibition is the relative decrease from the control value, in per cent. The low end stands for a response near the control, the high end for a response far below the control. The IC50 is the point on the concentration scale where inhibition reaches its midpoint.

In brackets after ≈: the same amount, converted by molar mass. Some results are limits rather than exact numbers.

Test [1] relates to Hepacivirus hominis. The test is described as follows: Inhibition of HCV NS3/4A protease at 100 ug/ml after 30 mins. In outline: (§1)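 Recombinant HCV NS3/4A protease, freshly diluted to 0.5 µg/mL, was combined with test compound in DMSO. The reaction was started with FRET peptide substrate Ac-Asp-Glu-Asp(EDANS)-Glu-Glu-Abu-ψ-[COO]Ala-Ser-Lys(DABCYL)-NH2, diluted 100-fold from a DMSO stock. After 30 min at room temperature (28 °C), fluorescence was read at […]. % inhibition = 100×(Fvehicle−Fsample)/Fvehicle, with both values corrected by subtracting the substrate control.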

The test system of test [2] is Hepacivirus hominis. The test is described as follows: Inhibition of HCV NS3/4A protease at 50 ug/ml after 30 mins. In short, it runs like this:
as §1

A short description of test [3]: Inhibition of HCV NS3/4A protease after 30 mins. Also on record: species or system Hepacivirus hominis. In short, it runs like this:
as §1

For test [4], the system named is Hepacivirus hominis. The test is described as follows: Inhibition of HCV NS3/4A protease at 10 ug/ml after 30 mins. In short, it runs like this:
as §1

`O=C(COc1ccc(/C=C/C(=O)c2c[nH]c3ccccc23)cc1)N[C@@H](Cc1ccccc1)C(=O)O`: the results for the inhibition with Hepacivirus hominis [1], with Hepacivirus hominis [2] and in the test with Hepacivirus hominis [4] were 84.7%, 82.4% and 53.7%, respectively. This compound showed an IC50 in test [3] of 9 µg/mL (≈ 19.2 µM).

For the compound `O=C(COc1ccc(/C=C/C(=O)c2c[nH]c3ccccc23)cc1)Nc1ccc(C(=O)c2ccccc2C(=O)O)cc1`, the inhibition in the test on Hepacivirus hominis [1] turned out to be 80.9%; in the test on Hepacivirus hominis [2] it was 72%; in the test with Hepacivirus hominis [4], 40.1%. In test [3], this compound yielded an IC50 of 19 µg/mL (≈ 34.9 µM).

For the compound `O=C(COc1ccc(/C=C/C(=O)c2c[nH]c3ccccc23)cc1)N[C@@H](Cc1c[nH]cn1)C(=O)O`, the figures for the inhibition in the test with Hepacivirus hominis [1], in the test on Hepacivirus hominis [2] and in the test with Hepacivirus hominis [4] were 78.7%, 48.5% and 36.4%, respectively. Moreover, in test [3], the IC50 was 21 µg/mL (≈ 45.8 µM).

`CC(C)C[C@H](NC(=O)C1(Cc2ccsc2C(=O)O)Cc2ccccc2N1)C(=O)NC(CC(F)F)C(=O)C(=O)O` (some centres not stated): the half-inhibitory concentration (IC50) in test [3] turned out to be 0.4 µg/mL (≈ 0.707 µM).

On to `O=C(O)COc1ccc(/C=C/C(=O)c2c[nH]c3ccccc23)cc1`, for which the inhibition with Hepacivirus hominis [1] came out at 51.8%; with Hepacivirus hominis [2] it was 22.9%. The IC50 in test [3] is > 100 µg/mL.

On to `N#Cc1cncnc1NC(=O)COc1ccc(/C=C/C(=O)c2c[nH]c3ccccc23)cc1`, for which the inhibition worked out at 58.4% with Hepacivirus hominis [1] and 29.4% in the test on Hepacivirus hominis [2]. Also, the IC50 in test [3] was > 100 µg/mL.

On to `O=C(COc1ccc(/C=C/C(=O)c2c[nH]c3ccccc23)cc1)Nc1ncncc1C(=O)O`, for which the inhibition in the test with Hepacivirus hominis [1] worked out at 73.7%; in the test on Hepacivirus hominis [2] it was 57.2%; with Hepacivirus hominis [4], 22.4%. For the same compound, the IC50 in test [3] is 29 µg/mL (≈ 65.5 µM).

`CC(=O)OCCC/C(=C1/SC(=S)N(CC(=O)O)C1=O)c1ccc(Br)cc1` returned an IC50 in test [3] of 6.4 µg/mL (≈ 14 µM).

For the compound `O=C(COc1ccc(/C=C/C(=O)c2c[nH]c3ccccc23)cc1)N[C@@H](Cc1ccc(O)cc1)C(=O)O`, the inhibition in the test with Hepacivirus hominis [1] is 83.9%; in the test with Hepacivirus hominis [2], 81.2%; with Hepacivirus hominis [4], 49.5%. In addition, in test [3], the IC50 was 12 µg/mL (≈ 24.8 µM).

Regarding `O=C(COc1ccc(/C=C/C(=O)c2c[nH]c3ccccc23)cc1)N[C@@H](Cc1c[nH]c2ccccc12)C(=O)O`, the inhibition was determined as 82.9% with Hepacivirus hominis [1], 67.2% in the test with Hepacivirus hominis [2] and 44.5% with Hepacivirus hominis [4]. Further, the IC50 in test [3] was 19 µg/mL (≈ 37.4 µM).
